Columns and labels:
[1] = Cytotoxicity against human HepG2 cells after 72 hrs by MTT assay; assay type: cell-based
Outline: (§1)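 Cells plated in RPMI with 10% FBS, L-glutamine, penicillin/streptomycin at 37 °C, 6% CO2. After 24 h, a range of compound concentrations was added for 72 h. Wells checked for precipitate; MTT for 2 h at 37 °C; formazan dissolved in DMSO; A570 with 630 nm reference. Viability as % of untreated control; CC50 from dose-response curve, mean of two independent experiments.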

[2] = test system: Leishmania donovani; test: Antileishmanial activity against Leishmania donovani MHOM/IN/00/DEVI promastigotes after 72 hrs by MTT assay; assay type: functional, organism-based
Outline: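 Late log-phase promastigotes in Schneider's medium with 20% FCS, 2 mM L-glutamine, penicillin/streptomycin, at 10^6 parasites/mL. Compounds in DMSO (final <0.5% v/v) over a concentration range, in duplicate, 72 h at 27 °C. MTT 0.5 mg/mL added for 6 h at 27 °C; pellet dissolved in DMSO; A570. IC50 by non-linear regression versus control; mean of two independent experiments.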

[3] = Cytotoxicity against mouse J774A1 cells after 72 hrs by MTT assay; assay type: cell-based, J774.A1; outline: as §1
[4] = Selectivity index, ratio of CC50 for mouse J774A1 cells to IC50 for Leishmania donovani MHOM/IN/00/DEVI promastigotes; assay type: functional, J774.A1
Outline: (§2)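 SI computed as CC50 (HepG2 or J774) divided by L. donovani promastigote IC50. Both values come from the MTT assays above, each the mean of two independent experiments.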

[5] = test system: Leishmania infantum; test: Antileishmanial activity against Leishmania infantum MCAN/ES/98/LLM-877 promastigotes after 72 hrs by MTT assay; assay type: functional, organism-based; conditions: MCAN/ES/98/LLM-877, 72 h
[6] = test system: Leishmania donovani; test: Antileishmanial activity against Leishmania donovani MHOM/IN/00/DEVI amastigotes infected in mouse J774A.1 cells after 120 hrs by Giemsa staining-based microscopic analysis; conditions: J774.A1, 120 h
[7] = test system: Toxoplasma gondii; test: Antitoxoplasmic activity against Toxoplasma gondii PRU tachyzoites infected in human HFF cells assessed as beta-galactosidase activity after 72 hrs by colorimetric assay; assay type: functional, cell-based
Outline: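 HFF monolayers grown to confluence (3.10^4 cells/well) in RPMI with 10% FCS at 37 °C, 6% CO2. Infected with 1 × 10^4 PRU-β-Gal tachyzoites for 3 h, then compounds (DMSO <0.5% v/v) added in triplicate for 72 h. 1 mM CPRG for 6 h; read at 570 and 630 nm, blanked on uninfected wells. IC50 by non-linear regression; mean of two experiments.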

[8] = Selectivity index, ratio of CC50 for human HepG2 cells to IC50 for Leishmania donovani MHOM/IN/00/DEVI promastigotes; assay type: functional; outline: as §2

Row | SMILES | CC50 at 72 h [1] | IC50 [2] | CC50 at 72 h [3] | Ratio CC50/IC50 [4] | IC50 [5] | IC50 [6] | IC50 [7] | Ratio CC50/IC50 [8]
1 | O=[N+]([O-])c1cccc2ncccc12 | > 100 µM | > 50 µM | > 100 µM | – | – | – | – | –
2 | O=Cc1ccc2ccccc2n1 | > 100 µM | > 50 µM | 28.8 µM | <0.58 | – | – | – | –
3 | CCCCCCCCCCCCCCCCOP(=O)([O-])OCC[N+](C)(C)C [MILTEFOSINE] | 50.3 µM | – | 94.6 µM | – | 11.6 µM | 6.8 µM | – | –
4 | CCc1nc(N)nc(N)c1-c1ccc(Cl)cc1 [PYRIMETHAMINE] | – | – | – | – | – | – | 0.8 µM | –
5 | N=C(N)c1ccc(OCCCCCOc2ccc(C(=N)N)cc2)cc1 [PENTAMIDINE] | 2.3 µM | 6 µM | 1 µM | 0.17 | 8.2 µM | > 20 µM | – | 0.38
6 | Cc1ccc2cc([N+](=O)[O-])ccc2n1 | > 100 µM | > 50 µM | > 100 µM | – | – | – | – | –
7 | O=[N+]([O-])c1cccc2nc(Cl)ccc12 | > 100 µM | > 50 µM | > 100 µM | – | – | – | – | –
8 | Cc1ccc2ccccc2n1 [QUINALDINE] | > 100 µM | > 50 µM | > 100 µM | – | – | – | – | –
9 | Clc1ccc2ccccc2n1 | > 100 µM | > 50 µM | > 100 µM | – | – | – | – | –
10 | O=[N+]([O-])c1cccc2nc(O)ccc12 | > 100 µM | > 50 µM | > 100 µM | – | – | – | – | –
11 | O=Cc1ccc2c([N+](=O)[O-])cccc2n1 | 92 µM | > 50 µM | 22.8 µM | <0.46 | – | – | – | <1.8
12 | O=[N+]([O-])c1ccc2nc(O)ccc2c1 | > 100 µM | > 50 µM | 83.7 µM | <1.7 | – | – | – | –
13 | Oc1ccc2ccccc2n1 | > 100 µM | > 50 µM | > 100 µM | – | – | – | – | –
14 | c1ccc2ncccc2c1 [QUINOLINE] | > 100 µM | > 50 µM | > 100 µM | – | – | – | – | –
15 | O=[N+]([O-])c1cccc2cccnc12 | > 100 µM | > 50 µM | > 100 µM | – | – | – | – | –
16 | C[C@@H]1[C@H](O)[C@@H](C)/C=C/C=C/C=C/C=C/C=C/C=C/C=C/[C@H](O[C@@H]2O[C@H](C)[C@@H](O)[C@H](N)[C@@H]2O)C[C@@H]2O[C@](O)(C[C@@H](O)C[C@@H](O)[C@H](O)CC[C@@H](O)C[C@@H](O)CC(=O)O[C@H]1C)C[C@H](O)[C@H]2C(=O)O [AMPHOTERICIN B] | – | 0.1 µM | 3.1 µM | – | 0.05 µM | – | – | –
17 | Cc1ccc2cccc([N+](=O)[O-])c2n1 | > 100 µM | > 50 µM | > 100 µM | – | – | – | – | –
18 | COc1cccc2c1C(=O)c1c(O)c3c(c(O)c1C2=O)C[C@@](O)(C(=O)CO)C[C@@H]3O[C@H]1C[C@H](N)[C@H](O)[C@H](C)O1 [DOXORUBICIN] | – | – | 0.02 µM | – | – | – | – | –
